In ChEMBL document CHEMBL1142666, “Novel [2',5'-bis-O-(tert-butyldimethylsilyl)-beta-D-ribofuranosyl]- 3'-spiro-5''-(4''-amino-1'',2''-oxathiole-2'',2" -dioxide) derivatives with anti-HIV-1 and anti-human-cytomegalovirus activity” (J Med Chem, 2005) one finds MCC, EC50 and CC50 data, which are given here for ten compounds.

Holding throughout (conditions): Homo sapiens
Test [1] has as its system HEL. Kind of test: Minimal cytotoxic concentration required to cause microscopically visible alteration of cell morphology in HEL Cells. The test is classed as functional. Summed up: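 Uninfected HEL cells exposed to compound. Minimum cytotoxic concentration is the lowest level giving a microscopically detectable change in cell morphology.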
Test [2] relates to CCRF-CEM. Kind of test: Effective concentration required to inhibit HIV-2 ROD in CEM cell culture. The test is classed as functional, cell-based. Summed up:
(§1)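 CEM cells (4 × 10^5/mL) infected at ~100 CCID50/mL and mixed with compound dilutions. Giant cell formation scored microscopically at day 4. EC50 = concentration inhibiting virus-induced cytopathicity by 50%.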

Test [3] concerns HEL. The experiment in a line: Effective concentration required to inhibit HCMV AD-169 in HEL Cells. The test is classed as functional, cell-based. Summed up:
(§2)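 Confluent HEL cells infected with HCMV at 100 PFU/well. After 1-2 h, residual virus removed and MEM with 2% inactivated FCS added, with compound in duplicate at 5-fold dilution steps. After 7 days at 37 °C in 5% CO2, cells fixed with ethanol and Giemsa-stained; plaques or CPE scored microscopically. IC50 interpolated graphically; mean of two independent experiments.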

In test [4] the test system is CCRF-CEM. Kind of test: Effective concentration required to inhibit HIV-1 IIIB in CEM cell culture. The test is classed as functional, cell-based. Summed up:
as §1

The subject of test [5] is HEL. Kind of test: Effective concentration required to inhibit HCMV Davis in HEL Cells. It counts as functional, cell-based. In outline:
as §2

The subject of test [6] is HEL. Kind of test: Cytostatic concentration required to inhibit HEL cell proliferation. The test is classed as functional. In outline: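 HEL fibroblasts seeded at 5 × 10^3 cells/well and grown 24 h, then given compound in duplicate. After 3 days at 37 °C in 5% CO2, cell number read on a Coulter counter. CC50 = concentration reducing cell growth by 50%.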
Test [7] has as its system CCRF-CEM. The experiment in a line: Cytostatic concentration of the cell proliferation. The test is classed as functional.
The test system of test [8] is MT4. The experiment in a line: Effective concentration required to inhibit HIV-1 IIIB in MT-4 cell culture. The test is classed as functional, cell-based. Summed up:
(§3)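 MT-4 cells (3 × 10^5/mL) infected at ~100 CCID50/mL and mixed with compound dilutions. Cytopathicity read by trypan blue exclusion at day 5. EC50 = concentration giving 50% protection against virus-induced loss of viability.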

Test [9] relates to MT4. Kind of test: Effective concentration required to inhibit HIV-2 ROD in MT-4 cell culture. The test is classed as functional, cell-based. Summed up:
as §3

The subject of test [10] is MT4. The experiment in a line: Cytostatic concentration required to inhibit MT-4 cell proliferation. It counts as functional. Summed up:
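Mock-infected MT-4 cells (3 × 10^5/mL) incubated with compound dilutions for 5 days. Viable cells counted by trypan blue exclusion. CC50 = concentration reducing viable MT-4 cell number by 50%.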

In test [11] the test system is CCRF-CEM. Kind of test: Cytostatic concentration required to inhibit CEM cell proliferation. The test is classed as functional. Summed up: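 CEM cells, mock-infected, grown with serial compound dilutions for 4 days. CC50 taken as the concentration that inhibits CEM cell proliferation by 50%.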

What is called EC50 is the concentration that produces a half-maximal response. Broadly, the CC50 is the concentration that lowers cell viability or growth by half. Higher therefore signals lower toxicity to the cells. In the case of `Cc1cn([C@@H]2O[C@H](CO[Si](C)(C)C(C)(C)C)[C@@]3(OS(=O)(=O)C=C3NCCC(N)=O)[C@H]2O[Si](C)(C)C(C)(C)C)c(=O)n(C)c1=O`, the MCC in test [1] is at least 80 µM. Further, the half-maximal effective concentration (EC50) was over 10 µM in [2]; over 16 µM in [3]; 5 µM in [4]; 29 µM in test [5]; over 10 µM in test [8]; over 10 µM in test [9]. In addition, the figures for the CC50 in test [6], in test [7] and in test [10] were 14.8 µM, 21 µM and 20 µM, respectively.

In the case of `Cc1cn([C@@H]2O[C@H](CO[Si](C)(C)C(C)(C)C)[C@@]3(OS(=O)(=O)C=C3NC(=O)C(=O)N3CCC3)[C@H]2O[Si](C)(C)C(C)(C)C)c(=O)n(C)c1=O`, in [1], the MCC amounted to 65 µM. Besides, the EC50 in [2] is over 10 µM; in [3], 10 µM; in test [4], 0.7 µM; in [5] it was 10 µM; in test [8], 0.8 µM; in test [9], over 50 µM. For the same compound, the CC50 in test [6] was determined as 84.4 µM; in test [11], 21.6 µM; in [10], 17.4 µM.

As to `COC(=O)NC1=CS(=O)(=O)O[C@@]12[C@@H](CO[Si](C)(C)C(C)(C)C)O[C@@H](n1cc(C)c(=O)n(C)c1=O)[C@@H]2O[Si](C)(C)C(C)(C)C`, in [1], the MCC is at least 50 µM. Besides, the EC50 in [2] was over 20 µM; in test [3], at least 20 µM; in test [4], over 20 µM; in [5], 25 µM; in test [8], over 20 µM; in [9] it was over 20 µM. Also, the CC50 was over 200 µM in [6], 30.7 µM in test [11] and 29.9 µM in [10].

As for `CCOC(=O)CN1C(=O)CN(C(=O)NC2=CS(=O)(=O)O[C@@]23[C@@H](CO[Si](C)(C)C(C)(C)C)O[C@@H](n2cc(C)c(=O)n(C)c2=O)[C@@H]3O[Si](C)(C)C(C)(C)C)C1=O`, in test [1], the MCC was at least 3.2 µM. Further, the 50% effective concentration (EC50) is over 2 µM in test [2]; 0.29 µM in [3]; 0.24 µM in test [4]; 0.32 µM in test [5]; 0.88 µM in test [8]; over 2 µM in [9]. Besides, the figures for the cytotoxic concentration (CC50) in test [6], in test [11] and in test [10] were 2.5 µM, 1.42 µM and 1.43 µM, respectively.

In the case of `COC(=O)C(=O)NC1=CS(=O)(=O)O[C@@]12[C@@H](CO[Si](C)(C)C(C)(C)C)O[C@@H](n1cc(C)c(=O)n(C)c1=O)[C@@H]2O[Si](C)(C)C(C)(C)C`, the MCC in test [1] is over 400 µM. Besides, the EC50 is over 4 µM in test [2]; 253 µM in [3]; 0.06 µM in test [4]; 179 µM in test [5]; 0.08 µM in test [8]; over 4 µM in test [9]. The values for the CC50 in test [6], in test [11] and in test [10] were over 200 µM, 5.57 µM and 10.3 µM, respectively.

The compound `COC(=O)CC(=O)NC1=CS(=O)(=O)O[C@@]12[C@@H](CO[Si](C)(C)C(C)(C)C)O[C@@H](n1cc(C)c(=O)n(C)c1=O)[C@@H]2O[Si](C)(C)C(C)(C)C` showed an MCC in test [1] of 400 µM. The EC50 in test [2] is over 25 µM; in test [3], 9 µM; in [4] it was at least 5 µM; in test [5], 10 µM; in test [8], 19.5 µM; in [9] it was over 5 µM. Also, the results for the CC50 in test [6], in [11] and in test [10] were 29 µM, 29.7 µM and 11.9 µM, respectively.

With `COC(=O)CCNC1=CS(=O)(=O)O[C@@]12[C@@H](CO[Si](C)(C)C(C)(C)C)O[C@@H](n1cc(C)c(=O)n(C)c1=O)[C@@H]2O[Si](C)(C)C(C)(C)C`, the MCC in test [1] was at least 400 µM. Besides, the 50% effective concentration (EC50) is over 250 µM in test [2]; over 400 µM in [3]; over 250 µM in test [4]; over 400 µM in [5]; over 250 µM in test [8]; over 250 µM in [9]. The results for the cytotoxic concentration (CC50) in test [6], in test [11] and in [10] were 94 µM, over 250 µM and over 250 µM, respectively.

`C=C(C)C(=O)NC(=O)NC1=CS(=O)(=O)O[C@@]12[C@@H](CO[Si](C)(C)C(C)(C)C)O[C@@H](n1cc(C)c(=O)n(C)c1=O)[C@@H]2O[Si](C)(C)C(C)(C)C` displayed an MCC in test [1] of 20 µM. The 50% effective concentration (EC50) is over 0.8 µM in test [2]; over 20 µM in test [3]; over 0.8 µM in test [4]; over 4 µM in [5]; over 0.8 µM in test [8]; over 0.8 µM in [9]. For the same compound, the figures for the CC50 in test [6], in test [11] and in test [10] were 1.2 µM, 1.2 µM and 1.19 µM, respectively.

`Cc1cn([C@@H]2O[C@@H]3COC(=O)[C@]3(OS(C)(=O)=O)[C@H]2O)c(=O)[nH]c1=O` showed an MCC in [1] of at least 400 µM. The EC50 in [2] was over 50 µM; in test [3], 179 µM; in [4], over 50 µM; in test [5], 164 µM; in [8] it was over 50 µM; in test [9] it was over 250 µM. Further, the 50% cytotoxic concentration (CC50) was 36 µM in test [6], 160 µM in test [11] and at least 250 µM in [10].

In turn, `Cc1cn([C@@H]2O[C@H](CO[Si](C)(C)C(C)(C)C)[C@@]3(OS(=O)(=O)C=C3NCC(N)=O)[C@H]2O[Si](C)(C)C(C)(C)C)c(=O)n(C)c1=O` yielded an MCC in test [1] of 16 µM. The EC50 is over 2 µM in test [2]; over 3.2 µM in test [3]; over 2 µM in test [4]; over 3.2 µM in [5]; over 10 µM in [8]; over 10 µM in [9]. In addition, the CC50 was 13.5 µM in test [6], 14.6 µM in test [11] and 14.9 µM in test [10].
